A short description of data set [1]: Ex vivo biodistribution of [68Ga]WL12 in hPD-L1 and CHO tumor model. The arrangement: species or system mice. The note with it: female, NSG, mouse, iv, 25 uCi, total radioactivity. A digest of the protocol:
(§1)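 Female NSG mice, 6–8 weeks old, carried s.c. CHO cells stably expressing human PD-L1 and parental CHO cells (10 × 10^6, opposite upper flanks), used at 200−500 mm3. Radiotracer was given i.v. at 25 μCi, with tissues taken at 15, 60 and 120 min (n = 3). Blocking (n = 2) used 50 μg unlabeled peptide s.c. 60 min pre-tracer. %ID/g was decay-corrected against triplicate 68Ga standards; tumor-to-blood and tumor-to-muscle ratios were derived.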

The test system of another data set is hPD-L1 and CHO tumors. The description is as above. Also noted: species or system mice. The note with it: 120 min. A digest of the protocol: as §1
The format of data set [2] is in vivo, mice. The note with it: female, NSG, mouse, iv, 25 uCi, total radioactivity.
The test system of data set [3] is MDAMB231 and SUM149 tumors. The class given is in vivo, mice. The note with it: 60 min; 50 μg WL12 s.c. 60 min before tracer, n = 2.

As usually defined, the tissue uptake is the share of the injected amount in each gram of the tissue.

Molecules are shown by their SMILES. Read-outs that look alike come from different tables or passages of the source.

Take `CCCC[C@H]1C(=O)N(C)[C@@H](CCCC)C(=O)N[C@@H](CCCNC(=O)CCC(C(=O)O)N2CCN(CC(=O)O)CCN(CC(=O)O)CCN(CC(=O)O)CC2)C(=O)N[C@H](C(=O)NCC(N)=O)CSCC(=O)N[C@@H](Cc2ccc(O)cc2)C(=O)N(C)[C@@H](C)C(=O)N[C@@H](CC(N)=O)C(=O)N2CCC[C@H]2C(=O)N[C@@H](Cc2c[nH]cn2)C(=O)N[C@@H](CC(C)C)C(=O)N2C[C@H](O)C[C@H]2C(=O)N[C@@H](Cc2c[nH]c3ccccc23)C(=O)N[C@@H](CO)C(=O)N[C@@H](Cc2cn(C)c3ccccc23)C(=O)N1C` (stereo partly shown) [[^68Ga]WL12, metal not drawn]: the tissue uptake at 1 h amounted to 1.33 ± 0.21 %ID/g in data set [1] (CHO tumor); 3.3 ± 0.4 %ID/g in data set [1] (blood); 11.6 ± 3.18 %ID/g in data set [1] (hPD-L1 tumor); 64.7 ± 12.1 %ID/g in data set [1] (kidney); 15.1 ± 7.6 %ID/g in data set [1] (liver); 4.97 ± 0.8 %ID/g in data set [2] (MDAMB231 tumor). In addition, the tissue uptake at 1 h came to 1.9 ± 0.1 %ID/g in data set [2] (SUM149 tumor), 65.6 ± 3.6 %ID/g in data set [2] (kidney) and 11.4 ± 0.7 %ID/g in data set [2] (liver). Moreover, the tissue uptake at 2 h in data set [1] (blood) was 0.6 ± 0.01 %ID/g; in data set [1] (hPD-L1 tumor), 9.89 ± 1.72 %ID/g; in data set [1] (kidney), 27.7 ± 4.09 %ID/g; in data set [1] (liver), 2.7 ± 0.2 %ID/g. Also, the tissue to tissue ratio at 2 h was 16 ± 3.4 in data set [1] (hPD-L1 tumor / blood) and 100 ± 61.2 in data set [1] (hPD-L1 tumor / muscle). Further, the tissue to tissue ratio at 1 h in data set [1] (hPD-L1 tumor / muscle) was 59.8 ± 16.5. The tissue uptake at 0.25 h in data set [1] (hPD-L1 tumor) worked out at 19.4 ± 3.3 %ID/g. The hPD-L1/CHO tumor ratio with hPD-L1 and CHO tumors was 19.7 ± 2.7. The “reduction in MDAMB231 tumor uptake with blocking dose of WL12” value in data set [3] is above 50%.

The values are drawn from article PMC6127800 (Molecular Pharmaceutics, 2018).
